Active and inactive are the calls of the source. The calls are words filed in the database; no cut-off is given here.
Legend:
Cannabinoid receptor 2 [1] = target: T1, Cannabinoid receptor 2 (Homo sapiens, UniProt P34972)
[2] = target: Cannabinoid receptor 1 (CB1) (Homo sapiens, UniProt P21554); assay: Displacement of [3H]-CP-55940 from human CB1 receptor expressed in HEK293 cell membranes at 1 to 10 uM after 90 mins relative to control; conditions: membranes of HEK293 cells expressing human CB1 receptor, probe [3H]-CP-55940
HEK293 = assay: Selectivity index, ratio of Ki for human CB1 receptor expressed in HEK293 cell membranes to Ki for human CB2 receptor expressed in HEK293 cell membranes; type: cell-based
Cannabinoid receptor 1 = Cannabinoid receptor 1 (Homo sapiens, UniProt P21554); assay: Displacement of [3H]-CP-55940 from human CB1 receptor expressed in HEK293 cell membranes after 90 mins by radioligand binding assay
Cannabinoid receptor 2 [3] = target: T1, Cannabinoid receptor 2; assay: Displacement of [3H]-CP-55940 from human CB2 receptor expressed in HEK293 cell membranes at 1 to 10 uM after 90 mins relative to control
Cannabinoid receptor 2 [4] = target: T1, Cannabinoid receptor 2; assay: Displacement of [3H]-CP-55940 from human CB2 receptor expressed in HEK293 cell membranes after 90 mins by radioligand binding assay
Procedure, shortened: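 Compounds were screened at 1 and 10 µM; those displacing over 50% were run at 0.1nM–10µM. Ki by Cheng-Prusoff from IC50. At least three experiments, duplicate.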

Cannabinoid receptor 2 [5] = target: T1, Cannabinoid receptor 2; assay: Inverse agonist activity at human CB2 receptor expressed in CHO-K1 cells assessed as increase in NKH-477-induced intracellular cAMP levels after 30 mins by luminescence assay; type: functional, cell-based
Procedure, shortened: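 CHO-K1 cells stably overexpressing human CB2, plated 30,000 cells/well and held overnight at 37 °C, 5% CO2. Compounds were added with NKH-477 (water-soluble forskolin analogue; 3x of 25µM solution) for 30 min at 37°C. cAMP was read by enzyme-fragment-complementation chemiluminescence. Values are normalized to NKH-477 alone as 100% response. Three independent experiments, triplicate.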

Cannabinoid receptor 2 [6] = target: T1, Cannabinoid receptor 2; assay: Antagonist activity at human CB2 receptor expressed in CHO-K1 cells assessed as increase in NKH-477-induced intracellular cAMP levels preincubated for 15 mins followed by JWH-133 addition after 30 mins by luminescence assay; type: functional, cell-based

Sequence of Cannabinoid receptor 1 (CB1) (P21554 whole entry): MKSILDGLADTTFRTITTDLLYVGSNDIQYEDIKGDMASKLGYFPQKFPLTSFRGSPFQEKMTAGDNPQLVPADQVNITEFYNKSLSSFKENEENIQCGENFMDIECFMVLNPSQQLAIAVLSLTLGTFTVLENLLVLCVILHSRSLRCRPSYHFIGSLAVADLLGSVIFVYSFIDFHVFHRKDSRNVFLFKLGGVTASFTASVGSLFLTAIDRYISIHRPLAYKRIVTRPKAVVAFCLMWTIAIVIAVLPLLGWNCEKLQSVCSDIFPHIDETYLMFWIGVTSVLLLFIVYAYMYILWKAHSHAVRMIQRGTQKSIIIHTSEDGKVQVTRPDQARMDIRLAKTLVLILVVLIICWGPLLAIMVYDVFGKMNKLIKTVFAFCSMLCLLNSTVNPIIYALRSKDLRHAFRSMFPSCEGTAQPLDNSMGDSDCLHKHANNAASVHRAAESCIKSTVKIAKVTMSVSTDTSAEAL
Sequence of Cannabinoid receptor 1 (P21554 whole entry): as above
T1 sequence (P34972 whole entry): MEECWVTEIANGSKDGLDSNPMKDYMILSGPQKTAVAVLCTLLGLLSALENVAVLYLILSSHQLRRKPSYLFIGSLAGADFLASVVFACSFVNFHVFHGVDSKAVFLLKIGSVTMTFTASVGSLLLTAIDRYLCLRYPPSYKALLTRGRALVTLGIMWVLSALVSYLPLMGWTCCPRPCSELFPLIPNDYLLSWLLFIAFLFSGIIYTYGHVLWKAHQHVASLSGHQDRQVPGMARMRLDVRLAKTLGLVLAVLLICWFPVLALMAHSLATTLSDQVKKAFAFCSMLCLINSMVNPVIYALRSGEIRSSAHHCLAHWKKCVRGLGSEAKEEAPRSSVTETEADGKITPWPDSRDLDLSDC

Structure (SMILES) | IC50 (Cannabinoid receptor 2 [1]) [nM] | inhibition at 1.5 h, up to 10 µM [2] [%] | Ratio Ki (HEK293) | Ki (Cannabinoid receptor 1) [nM] | inhibition (Cannabinoid receptor 2 [3]) [%] | Ki (Cannabinoid receptor 2 [4]) [nM] | Activity (Cannabinoid receptor 2 [5]) | Activity (Cannabinoid receptor 2 [6])
CCOC(=O)c1c(NC(=O)C23CC4CC(CC(C4)C2)C3)sc2c1CCCC2 | 475 | > 50 | 469 to 500 | 1010 | > 50 | 2.15 |  | 
Cc1cc(C(=O)NCCc2ccccc2)c(C)n1-c1ccccc1 |  | > 50 | 10.2 | 5930 | > 50 | 584 |  | 
CCOC(=O)c1cc(-c2ccccc2)sc1N(S(=O)(=O)c1ccc2ccccc2c1)S(=O)(=O)c1ccc2ccccc2c1 |  | > 50 |  | > 10000 | > 50 | > 10000 |  | 
Cc1cc(C(=O)O)c(C)n1-c1ccccc1 |  | > 50 |  | > 10000 | > 50 | > 10000 |  | 
Cc1cc(C(=O)Nc2ccc3ccccc3c2)c(C)n1-c1ccccc1 |  | > 50 | 4.82 | 281 | > 50 | 58.3 |  | 
CCOC(=O)c1c(NS(=O)(=O)c2cccc3ccccc23)sc2c1CCCC2 |  | > 50 | > 12.5 | > 10000 | > 50 | 800 |  | 
CCOC(=O)c1cc(-c2ccccc2)sc1NS(=O)(=O)c1cccc2ccccc12 |  | > 50 |  | > 10000 | > 50 | > 10000 |  | 
CCOC(=O)c1c(NS(=O)(=O)c2ccc3ccccc3c2)sc2c1CCCC2 |  | > 50 |  | > 10000 | > 50 | > 10000 |  | 
CCOC(=O)c1cc(-c2ccccc2)sc1NS(C)(=O)=O |  | > 50 |  | > 10000 | > 50 | > 10000 |  | 
CCOC(=O)c1c(NS(=O)(=O)c2ccccc2)sc2c1CCCC2 |  | > 50 | > 5.02 | > 10000 | > 50 | 1990 |  | 
CCc1c(C(=O)NC(C)c2ccccc2)cc(C)n1-c1ccccc1 (centres undefined) |  | > 50 | 6.92 | 3740 | > 50 | 540 |  | 
CCc1c(C(=O)NC23CC4CC(CC(C4)C2)C3)cc(C)n1-c1ccccc1 | 398 | > 50 | 195 to 200 | 1200 | > 50 | 6.15 | Active | Active
CCOC(=O)c1c(NC(=O)c2ccc3ccccc3c2)sc2c1CCCC2 |  | > 50 | > 5.6 | > 10000 | > 50 | 1790 |  | 
CCOC(=O)c1c(NC(=O)c2cccc3ccccc23)sc2c1CCCC2 |  | > 50 | 80 to 81.7 | 1370 | > 50 | 16.8 |  | 
CCc1c(C(=O)Nc2cccc3ccccc23)cc(C)n1-c1ccccc1 |  | > 50 | 25 | 505 | > 50 | 20 |  | 
Cc1cc(C(=O)NC2CCCCC2)c(C)n1-c1ccccc1 |  | > 50 | > 59.6 | > 10000 | > 50 | 168 |  | 
